Measurements from paper PMC6997517 (EBioMedicine, 2020).

Key:
HEK-Blue™ hTLR4 cells = assay: MTT cell viability, HEK-Blue hTLR4 cells; format: cell-based, human; details: n ≥ 3
In short: (§1)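 MTT colourimetric viability assay. HEK-Blue hTLR4 cells (high-glucose DMEM, 10% FBS, normocin) seeded at 5 × 10^4/well. RAW264.7 cells seeded at 2 × 10^5/well. Both grown overnight before exposure to test compound.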

RAW264.7 cells = assay: MTT cell viability, RAW264.7 cells; format: cell-based, murine; details: 50 μM
In short: as §1

TLR4 [1] = assay: Cytokine ELISA, LPS-stimulated RAW264.7 cells; format: cell-based, murine; details: n ≥ 3
In short: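 Murine macrophages seeded at 2 × 10^5/well (96-well) or 5 × 10^5/well (24-well) and grown overnight, then treated with test compound and LPS. After 24 h treatment, secreted IFN-β was measured by pre-coated mouse IFN-β ELISA. Mouse IL-6 and mouse TNF-α were measured by ELISA kits.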

IL-1 receptor (IL-1R) = assay: IL-8 secretion, IL-1β-activated THP-1 cells; format: cell-based, human; details: THP-1 activated with IL-1β
TLR4 [2] = assay: Intracellular NO and ROS; format: cell-based, murine; details: LPS, 50 μM TIP3
In short: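 RAW264.7 cells seeded at 1 × 10^6 per 6 cm dish and grown overnight. Stimulated with LPS and treated with test compound. Intracellular NO stained with DAF-FM and ROS with DCF-DA. Cellular fluorescence quantified by flow cytometry.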

TLR9 = assay: TNF-α secretion, CpG-ODN-stimulated RAW264.7 cells; format: cell-based, murine; details: TIP3 at 50 μM
In short: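 RAW264.7 cells seeded at 2 × 10^5/well (96-well) or 5 × 10^5/well (24-well), grown overnight, then treated with test compound. Stimulus: poly(I:C), CpG-ODN (15), FSL-1 (16) or R848 (17). Supernatant cytokines read after 24 h by mouse ELISA kits (IFN-β, IL-6, TNF-α). Cells kept at 37 °C, 5% CO2.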

TLR4 [3] = assay: Quantitative RT-PCR, LPS-stimulated RAW264.7 cells; format: cell-based, murine; details: TIP3 50 μM 1 h before LPS 100 ng/ml, 3 h; normalized to β-actin
In short: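 Total RNA isolated with TRIzol and reverse-transcribed to cDNA. qPCR run with SYBR Green and gene-specific primers (reference genes β-actin and Gapdh). Relative expression calculated by the ΔΔCt method.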

TLR4 [4] = assay: Western blot, LPS-stimulated hPBMCs; format: cell-based, human
In short: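 Total protein extracted with M-PER reagent and quantified by BCA. Membranes incubated with primary antibodies overnight at 4 °C, washed in PBS/0·1% Tween 20, then HRP-conjugated secondary (1:1000) for 2 h. Bands detected by enhanced chemiluminescence, with β-actin as loading reference.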

TLR4 [5] = assay: Quantitative RT-PCR, LPS-stimulated THP-1 cells; format: cell-based, human; details: TIP3 50 μM 1 h, then LPS 4 h; normalized to GAPDH
In short: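 THP-1 cells pretreated with test compound (50 μM) for 1 h, then LPS (100 ng/ml) added for 4 h. Total RNA extracted with TRIzol and cDNA synthesised. SYBR Green qPCR run with primers for IL-1β, IL-6, IL-8, TNF-α, with β-actin and GAPDH as references. Relative expression calculated by the ΔΔCt method.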

TLR3 [6] = assay: Cytokine ELISA, poly; format: cell-based, mouse; details: mBMDMs, poly(I:C)
In short: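 Bone marrow flushed from femurs and tibiae of C57BL/6J mice (6–7 weeks). Cultured in DMEM/10% FBS with M-CSF (25 ng/ml) for 3–4 days, detached with trypsin-EDTA, replated, and used 24 h later. Seeded and grown overnight, stimulated with poly(I:C) plus test compound. Secreted IFN-β measured after 24 h by mouse IFN-β ELISA.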

TLR4 [7] = assay: NO secretion assay, LPS-stimulated mBMDMs; format: cell-based, mouse
In short: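 Bone marrow macrophages from C57BL/6J femurs/tibiae, differentiated with M-CSF (25 ng/ml) for 3–4 days and replated 24 h before use. Seeded at 2 × 10^5/well, grown overnight. Pretreated with test compound for 1 h, then co-treated with LPS. Extracellular NO in supernatant measured with a nitric oxide detection kit by absorbance at 550 nm.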

TLR4 [8] = assay: Cytokine ELISA, LPS-stimulated hMNCs; format: cell-based, human
In short: (§2)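 Commercial human mononuclear cells kept in RPMI 1640 (2·05 mM L-glutamine, 10% FBS, penicillin/streptomycin). Seeded at 2 × 10^5/well and grown overnight. Stimulated with LPS or poly(I:C) alongside test compound. After 24 h, supernatant IL-6 and TNF-α measured by human sandwich ELISA.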

TLR3 [9] = assay: Cytokine ELISA, poly; format: cell-based, human; details: hMNCs, poly(I:C)
In short: as §2

CIA mice = assay: Micro-CT and histology of knee joints, CIA model; format: in vivo, mouse (DBA/1 J)
In short: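 DBA/1J collagen-induced arthritis mice, dosed i.p. daily from day 22. Knee bone samples fixed in 10% formalin and scanned by in vivo micro-CT. Bone mineral density measured at 1 mm below the top of the tibia within a set region of interest. Joint sections stained with H&E and examined for synovial hyperplasia, pannus, immune-cell infiltration and joint-space narrowing.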

[10] = tested on: mice with IMQ-induced psoriasis-like disease; assay: Histology and immunohistochemistry of back skin, psoriasis model; format: in vivo, mouse (C57BL/6)
In short: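 Back-skin lesions from imiquimod-treated C57BL/6 mice fixed in 4% paraformaldehyde, paraffin-embedded and sectioned at 7 μm. H&E staining used for epidermal/dermal thickness, measured by microscopy. Immunohistochemistry done with HRP/DAB detection using primary antibodies to CD68, CD4 and IL-17.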

[11] = TIP3 10 and 50 nmol/g, H&E, five skin samples per group

## DYDVCVCH [TIP3]
HEK-Blue™ hTLR4 cells; 12·5 to 50 μM
  cell viability / cytotoxicity: did not show any significant cytotoxicity
HEK-Blue™ hTLR4 cells; high concentration, 100 μM
  cell viability / cytotoxicity: slight cytotoxicity
RAW264.7 cells
  cell viability / toxicity: did not have any toxic effects
TLR4 [1]
  LPS-induced IFN-α secretion: significantly prevented in vitro production of proinflammatory cytokines (TNF-α and IL-6) and IFN-α and -β in a dose-dependent manner
  LPS-induced IFN-β secretion: significantly prevented in vitro production of proinflammatory cytokines (TNF-α and IL-6) and IFN-α and -β in a dose-dependent manner
  LPS-induced IL-6 secretion: significantly prevented in vitro production of proinflammatory cytokines (TNF-α and IL-6) and IFN-α and -β in a dose-dependent manner
  LPS-induced TNF-α secretion: significantly prevented in vitro production of proinflammatory cytokines (TNF-α and IL-6) and IFN-α and -β in a dose-dependent manner
IL-1 receptor (IL-1R)
  IL-8 secretion: did not hinder the secretion of IL-8
TLR4 [2]; DAF-FM
  intracellular NO: significantly inhibited
TLR4 [2]; DCF-DA
  intracellular ROS: significantly inhibited
TLR9
  TNF-α secretion mediated by TLR9: somewhat weak inhibition
TLR4 [3]
  Cxcl-10 mRNA expression: significantly inhibited the mRNA expression
  Ifn-β mRNA expression: significantly inhibited the mRNA expression
  Il-1β mRNA expression: significantly inhibited the mRNA expression
  Il-6 mRNA expression: significantly inhibited the mRNA expression
  Tnf-α mRNA expression: significantly inhibited the mRNA expression
TLR4 [4]
  activation of ATF3: hindered the activation of NF-κB and ATF3
  activation of NF-κB: hindered the activation of NF-κB
  phosphorylation of ERK: inhibited the phosphorylation of MAPKs, including ERK, JNK, and p38
  phosphorylation of IRF3: hindered the activation of NF-κB and ATF3 and the phosphorylation of IRF3
  phosphorylation of JNK: inhibited the phosphorylation of MAPKs, including ERK, JNK, and p38
  phosphorylation of p38: inhibited the phosphorylation of MAPKs, including ERK, JNK, and p38
TLR4 [5]
  IL-1β mRNA expression: inhibited LPS-induced mRNA expression
  IL-6 mRNA expression: inhibited LPS-induced mRNA expression
  IL-8 mRNA expression: inhibited LPS-induced mRNA expression of these cytokines and of IL-8
  TNF-α mRNA expression: inhibited LPS-induced mRNA expression
TLR3 [6]
  TLR3-mediated IFN-β secretion: suppressed
TLR4 [7]
  LPS-induced extracellular NO: significant reduction
TLR4 [8]
  TLR4-mediated IL-6 secretion: significantly inhibited
  TLR4-mediated TNF-α secretion: significantly inhibited
TLR3 [9]
  TLR3-mediated TNF-α secretion: significantly inhibited
CIA mice; TIP3 10 nmol/g, micro-CT
  bone destruction recovery (knee joint): remarkable recovery from the bone destruction
CIA mice; TIP3-treated CIA mice, Fig. 4j synovial hyperplasia score
  inflammation score: significantly lower inflammation score
CIA mice; prolonged TIP3 treatment
  synovial hyperplasia score: substantially reduces inflammation
[10]; [11]
  thickness of the dermis: noticeably attenuated thickness of the epidermis (yellow arrowheads) and dermis
  thickness of the epidermis: noticeably attenuated thickness of the epidermis
[10]; immunohistochemistry
  overexpression of CD4 in skin: effectively attenuated the overexpression of CD68, CD4
  overexpression of CD68 in skin: effectively attenuated the overexpression of CD68
  overexpression of IL-17 in skin: effectively attenuated the overexpression of CD68, CD4, and IL-17
